# Rows were chosen to be rich in hits. Some 2.6% of all compounds tested hit in one or more screens of this group.
# Xi reactivation = X-chromosome reactivation activator | 360,000 tested, 0.055% active | activation, % at 7.58 µM | XiGFP mouse fibroblasts, % GFP-positive cells imaging, 3 d; cells co-treated with 5-aza-dC sensitizer; scaled so ellipticine positive control = 100%;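 active means mean normalized replicate activation at least 10% and every replicate at or above 10%; inconclusive means only one of the two criteria met; inactive means mean below 10% and not all replicates reach 10%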
#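 Assay system: SV40-immortalized XiGFP fibroblast cells, line 68-5-11; buffer or medium: DMEM plus 5-aza-dC sensitizer; compound: one concentration, pinned; timing: compounds 3 days, fix/stain 15 min at room temperature; benchmarks: positive control ellipticine, 6 µM final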
# MITF act = MITF TRPM1 promoter activation in melanoma cells; SK-MEL-5 TRPM1-promoter luciferase, 24 h; % of positive control, neutral wells = 0; activation, % at 12.5 µM; 300,000 tested, 0.75% active; AID 588334;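 active means mean activation of at least 80% with every replicate also reaching 80%; inconclusive means mean reaches 80% but some replicate falls short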
# Vif inh = inhibitors of HIV Vif. inhibition, % at 7.49 µM. HEK293T cells, Vif self-association by quenched fluorescence, imaging, 24 h. AID 602346. 340,000 tested, 0.35% active; in the data active means inhibition above about 50%, passing the limit was not always enough; inconclusive means no clear call, values can overlap the other calls; inactive means below about 31%
# esBAF inh = inhibitors of esBAF chromatin remodeling in mouse ES cells; Bmi1-luciferase knock-in reporter, 24 h; 100% = twice the neutral-well signal; reporter increase, % at 12.5 µM; 350,000 tested, 2% active; in the data active means activation above about 40%; inconclusive means no clear call, values can overlap the other calls;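 further: a rise in the Bmi1 reporter signal indicates esBAF inhibition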
# Wnt bcat act = Wnt/beta-catenin pathway activation. 300,000 tested, 1.2% active. AID 743398. activation, % at 9.35 µM. Wnt/beta-catenin reporter cell assay, activator, plate reader; in the data active means activation above about 30%, passing the limit was not always enough; inconclusive means no clear call, values can overlap the other calls
# Numbers stand for hits; – = inactive; ? = inconclusive; · = not tested or not shown.
SMILES,Xi reactivation,MITF act,Vif inh,esBAF inh,Wnt bcat act
CSc1nc2sc3c(c2c(=O)n1C)CCCC3,·,–,–,44.7,·
O=C(Nc1cccc(-c2nnc(-c3ccccc3)o2)c1)C1CC1,–,–,–,–,–
COC(=O)Nc1nnc(/C=C/c2ccc(OC)cc2)s1,–,–,–,·,–
COc1ccccc1CNc1nc(C)c(C(=O)N(C)C)s1,–,–,–,–,–
CCOC(=O)C1(C)C=C(Nc2cccc(OC)c2)C(=O)N1c1ccccc1 (stereo not drawn),–,·,–,·,43
C[n+]1nc(Nc2ccccc2)sc1-c1ccc(O)cc1,–,–,–,–,–
O=c1[nH]c(-c2ccco2)nc2sc3c(c12)CCCC3,–,–,–,·,39
Cc1cc(C(=O)COC(=O)c2ccc(N)c([N+](=O)[O-])c2)c(C)n1-c1ccc2c(c1)OCO2,–,–,–,–,·
O=C(/C=C/c1ccccc1)NC(=O)c1ccccc1O,–,–,–,?,–
Nc1c(Cl)ncnc1N/N=C/c1ccnc2ccccc12,–,–,–,–,–
C=CCn1c2ccccc2c(=O)c2cc(C#CC3(O)CCCCC3)ccc21,–,–,–,–,–
O=Cc1ccccc1OCc1ccc2c(c1)OCO2,–,·,–,70.0,–
CC(C)c1ccc(/C=N/NC(=O)CCNC(=O)c2ccccc2)cc1,–,–,–,62,–
C[C@H](CO)N1C[C@H](C)[C@H](CN(C)Cc2ccc(C(=O)O)cc2)Oc2ncc(C3=CCCCC3)cc2C1=O,–,·,·,–,·
CCOC(=O)c1c(CN2CCC(C)CC2)n(C)c2cc(Br)c(OC)cc12,–,–,–,·,40.4
Cc1ccccc1Nc1nc(N)nc(CSc2nnnn2C)n1,–,–,–,55.9,–
COc1cccc(N2CCN(C(=O)c3ccc(CS(=O)c4ccc(Cl)cc4)o3)CC2)c1 (stereo not drawn),–,–,–,–,–
O=C(CN(CCc1ccccc1)S(=O)(=O)c1ccc(Cl)cc1)N/N=C/c1ccc2c(c1)OCO2,–,–,–,·,34
NC(=O)c1ccc(NC(=O)c2ccc3c(c2)OCO3)cc1,·,88,–,–,–
C/C(=N\NC(=O)c1ccc2c(c1)OCO2)c1ccc(NS(C)(=O)=O)cc1,–,–,–,51,–
COc1ccccc1C(=O)N/C(N)=N/c1nc2ccccc2o1,·,–,–,51,–
C/C(=N\NC(=O)c1cc(Br)ccc1O)c1cccs1,–,81,–,–,?
COc1ccc(CN(C)C[C@@H]2Oc3ccc(NS(=O)(=O)c4cn(C)cn4)cc3CC(=O)N([C@H](C)CO)C[C@H]2C)cc1,–,·,·,–,·
COc1ccc2c3c([nH]c2c1)[C@H](CO)N(C(=O)c1ccc(F)cc1)CC31CN(C(=O)NC(C)C)C1,–,·,·,·,·
CCc1ccc(OC(=O)Nc2ccccc2)cc1,–,92,–,–,–
SMILES,Xi reactivation,MITF act,Vif inh,esBAF inh,Wnt bcat act
Cc1cccc(C)c1N1C(=O)CC(N(O)c2ccccc2)C1=O (stereo not drawn),·,–,–,–,–
CN(C)S(=O)(=O)Oc1ccsc1C(=O)Nc1cccc(Cl)c1,·,–,–,–,–
Cc1ccc(/C=C2\SC(N3CCCCC3)=NC2=O)cc1,–,–,–,42,–
COc1ccccc1OCc1nc2ccccc2[nH]1,·,?,–,–,64
O=C(Nc1nccs1)c1cc2c(s1)-c1ccccc1OC2,–,–,–,103.2,?
CC(=O)NC(Cc1c[nH]c2ccccc12)C(=O)OCC(=O)Nc1ccc2c(c1)OCO2 (stereo not drawn),·,–,–,–,–
Cc1ccccc1C(=O)c1cccn1CC(=O)NCc1cccc(Cl)c1,–,–,–,64.0,–
c1ccc2c(-n3cccn3)cccc2c1,·,–,–,71,·
COc1cccc(N2CCN(C(=O)c3ccc(CS(=O)c4ccc(C)cc4)o3)CC2)c1 (stereo not drawn),–,–,56.3,–,–
C[C@@H]1CN([C@@H](C)CO)C(=O)c2cccc(NS(=O)(=O)c3ccc(Cl)cc3)c2O[C@H]1CN(C)C(=O)Nc1ccc(C(F)(F)F)cc1,–,·,·,–,·
Cc1ccc(Nc2nc(N)nc(CSc3nnc(-c4ccncc4)o3)n2)cc1,·,–,83,–,–
CN(C)CC#Cc1ccc([C@H]2[C@@H](CO)N3C(=O)CN(C(=O)c4cccnc4)C[C@H]23)cc1,–,·,·,·,·
CCCn1nc2cc(C(=O)NCCCCc3ccccc3)ccc2c1OCC,–,–,–,–,–
